# Experimental data from different studies.
# Protocols differ between the studies behind these lines.
# OPRD1: Delta-type opioid receptor (OPRD1, Homo sapiens, UniProt P41143)
# gag-pol reverse transcriptase: Gag-Pol polyprotein, reverse transcriptase (gag-pol, Human immunodeficiency virus 1, UniProt P03366)
# ADRA2A: Alpha-2A adrenergic receptor (ADRA2A, Homo sapiens, UniProt P08913)
# OGT: UDP-N-acetylglucosamine--peptide N-acetylglucosaminyltransferase 110 kDa subunit (OGT, Homo sapiens, UniProt O15294)
Compound,target,effect on,mode,method,notes,IC50 [µM]
Cc1c(O)c(O)cc2c1CC=C1[C@@]2(C)CC[C@@]2(C)[C@@H]3C[C@](C)(C(=O)O)CC[C@]3(C)CC[C@]12C,"Androgen receptor (AR, Homo sapiens, UniProt P10275)",ligand displacement in cells,,radioligand,,0.057
CCC[C@H](CN[C@H](CNC)Cc1ccc(O)cc1)NCC1CCC(C)CC1 (some centres unmarked),OPRD1,cell-free assay,,,,> 10
O=c1c(O)c(-c2ccc(O[C@@H]3O[C@H](CO)[C@@H](O)[C@H](O)[C@H]3O)c(O)c2)oc2cc(O)cc(O)c12,"Carbonic anhydrase 2 (CA2, Homo sapiens, UniProt P00918)",enzyme activity,inhibitor,absorbance,,0.0194
Cc1cn([C@@H]2C=C[C@H](OC(P(=O)(O)O)P(=O)(O)O)C2)c(=O)[nH]c1=O (relative stereo),gag-pol reverse transcriptase,enzyme activity,inhibitor,radiometric,,204
COc1ncccc1-c1cnn2ccc(N3CCN(C(=O)OC(C)C)CC3)nc12,ADRA2A,cell-free assay,,,,> 30
CCC[C@H](CNC)NC[C@H](Cc1ccc(O)cc1)NCCC1CCCC1,OPRD1,cell-free assay,,,,> 10
CC[C@H](C)[C@H](NC(=O)[C@H](CO)NC(=O)[C@H](Cc1ccc(O)cc1)NC(=O)[C@H](CCCCN)NC(=O)[C@@H]1CCCN1C(=O)[C@H](CCSC)NC(=O)[C@H](Cc1ccccc1)NC(=O)[C@H](CCSC)NC(=O)[C@@H](NC(=O)[C@@H]1CCCN1C(=O)[C@H](Cc1ccccc1)NC(=O)[C@H](CC(=O)O)NC(=O)CN)C(C)C)C(=O)N[C@H](C(=O)N[C@@H](Cc1ccccc1)C(=O)N[C@@H](CCCCN)C(=O)N[C@@H](CCCCN)C(=O)O)[C@@H](C)CC,OGT,enzyme activity,inhibitor,fluorescence,,16
CCOC(=O)c1cncn1[C@H](C)c1ccc(C2(C(F)(F)F)N=N2)cc1,"5-hydroxytryptamine receptor 3A (HTR3A, Homo sapiens, UniProt P46098)",ion current,,two-electrode voltage clamp,oocytes,9
CNC[C@H](Cc1ccc(O)cc1)N1CCN(CCc2cccc(C)c2)[C@@H](C(C)C)C1,OPRD1,cell-free assay,,,,> 10
CN1CCC(=C2c3ccccc3CCc3sccc32)CC1,ADRA2A,calcium signal,antagonist,,,7.25
CCC[C@H](CN[C@H](CNC)Cc1ccc(O)cc1)NCCC1CCCC1,OPRD1,cell-free assay,,,,> 10
CC(C)Cc1ccc([C@@H](C)C(=O)O)cc1,"Histone acetyltransferase p300 (EP300, Homo sapiens, UniProt Q09472)",enzyme activity,inhibitor,mobility shift,,~6000
CC(C)c1ccc(O)c(=O)c(O)c1,gag-pol reverse transcriptase,enzyme activity,inhibitor,FRET,,0.308
CC[C@H](C)[C@H](NC(=O)[C@H](CO)NC(=O)[C@H](Cc1ccc(O)cc1)NC(=O)[C@H](CCCCN)NC(=O)[C@@H]1CCCN1C(=O)[C@H](CCSC)NC(=O)[C@H](Cc1ccccc1)NC(=O)[C@H](CCSC)NC(=O)[C@@H](NC(=O)[C@@H]1CCCN1)C(C)C)C(=O)N[C@H](C(=O)N[C@@H](Cc1ccccc1)C(=O)O)[C@@H](C)CC,OGT,enzyme activity,inhibitor,fluorescence,,20
CCN(CC)C(=O)C1CN2CCc3cc(OC)c(OC)cc3C2CC1OC(C)=O (centres unmarked),ADRA2A,ligand displacement,,radioligand,,0.825
Cc1cn([C@@H]2CC[C@H](OC(C(=O)O)C(=O)O)C2)c(=O)[nH]c1=O (relative stereo),gag-pol reverse transcriptase,enzyme activity,inhibitor,radiometric,,42
CC(C)[C@@H]1CN([C@@H](CNCc2ccccc2)C(C)C)CCN1CCc1ccccc1,OPRD1,cell-free assay,,,,> 10
CC(CCc1ccccc1)NC(C)C(O)c1ccc(O)cc1 (centres unmarked),ADRA2A,calcium signal,antagonist,,,18.6
C[C@@H](NC(=O)[C@@H](N)Cc1ccc(O)cc1)C(=O)NCC(=O)N[C@H](CC(=O)NNC(=O)C[C@H](Cc1ccccc1)NC(=O)CNC(=O)[C@@H](C)NC(=O)[C@@H](N)Cc1ccc(O)cc1)Cc1ccccc1,OPRD1,ligand displacement,,radioligand,,0.00145
CC(C)CCN1CCN([C@@H](CNCc2ccccc2)C(C)C)C[C@H]1C(C)C,OPRD1,cell-free assay,,,,> 10
